According to ChEMBL document CHEMBL3351588, “Design, synthesis and biological evaluation of N-alkyl or aryl substituted isoindigo derivatives as potential dual cyclin-dependent kinase 2 (CDK2)/glycogen synthase kinase 3β (GSK-3β) phosphorylation inhibitors” (Eur J Med Chem, 2014):

How the values were obtained:
[1] = tested on: K562; test: Induction of cell cycle arrest in human K562 cells assessed as accumulation at S phase at 5 uM after 24 hrs by propidium iodide staining based flow cytometry (reference value: 44.90%); type: functional
[2] = tested on: K562; test: Induction of apoptosis in human K562 cells after 24 hrs by Annexin V-FITC/propidium iodide staining based flow cytometry; type: functional, cell-based
In short: (§1)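 K562 cells exposed for 24 h or 48 h to 0, 5.0, 10.0, 15.0, 20.0 or 30.0 µM; vehicle DMSO 0.5% v/v. Cells stained with FITC-Annexin V, then counterstained with PI, and analysed by FACScan flow cytometry. Quadrants: Annexin V−/PI− viable; Annexin V+/PI− early apoptotic; Annexin V+/PI+ late apoptotic/necrotic.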

[3] = tested on: K562; test: Induction of apoptosis in human K562 cells after 48 hrs by Annexin V-FITC/propidium iodide staining based flow cytometry; type: functional, cell-based; in short: as §1
[4] = tested on: K562; test: Induction of apoptosis in human K562 cells assessed as viable cells level at 5 uM after 24 hrs by Annexin V-FITC/propidium iodide staining based flow cytometry (reference value: 97.64%); type: functional; in short: as §1
[5] = tested on: K562; test: Induction of apoptosis in human K562 cells assessed as viable cells level at 10 uM after 24 hrs by Annexin V-FITC/propidium iodide staining based flow cytometry (reference value: 97.64%); type: functional; in short: as §1
[6] = tested on: K562; test: Induction of apoptosis in human K562 cells assessed as early apoptotic cells level at 10 uM after 24 hrs by Annexin V-FITC/propidium iodide staining based flow cytometry (reference value: […]); type: functional
[7] = tested on: K562; test: Induction of apoptosis in human K562 cells assessed as necrotic cells level at 10 uM after 24 hrs by Annexin V-FITC/propidium iodide staining based flow cytometry (reference value: 0.0%); type: functional; in short: as §1
[8] = tested on: K562; test: Induction of apoptosis in human K562 cells assessed as viable cells level at 15 uM after 24 hrs by Annexin V-FITC/propidium iodide staining based flow cytometry (reference value: 97.64%); type: functional; in short: as §1
[9] = tested on: K562; test: Induction of apoptosis in human K562 cells assessed as early apoptotic cells level at 15 uM after 24 hrs by Annexin V-FITC/propidium iodide staining based flow cytometry (reference value: […]); type: functional
[10] = tested on: K562; test: Induction of apoptosis in human K562 cells assessed as viable cells level at 20 uM after 24 hrs by Annexin V-FITC/propidium iodide staining based flow cytometry (reference value: 97.64%); type: functional; in short: as §1
[11] = tested on: K562; test: Induction of apoptosis in human K562 cells assessed as necrotic cells level at 20 uM after 24 hrs by Annexin V-FITC/propidium iodide staining based flow cytometry (reference value: 0.0%); type: functional; in short: as §1
[12] = tested on: K562; test: Induction of apoptosis in human K562 cells assessed as viable cells level at 30 uM after 24 hrs by Annexin V-FITC/propidium iodide staining based flow cytometry (reference value: 97.64%); type: functional; in short: as §1
[13] = tested on: K562; test: Induction of apoptosis in human K562 cells assessed as early apoptotic cells level at 30 uM after 24 hrs by Annexin V-FITC/propidium iodide staining based flow cytometry (reference value: […]); type: functional
[14] = tested on: K562; test: Induction of apoptosis in human K562 cells assessed as early apoptotic cells level at 5 uM after 48 hrs by Annexin V-FITC/propidium iodide staining based flow cytometry (reference value: 0.24%); type: functional; in short: as §1
[15] = tested on: K562; test: Induction of apoptosis in human K562 cells assessed as late apoptotic cells level at 5 uM after 48 hrs by Annexin V-FITC/propidium iodide staining based flow cytometry (reference value: 0.54%); type: functional; in short: as §1
[16] = tested on: K562; test: Induction of apoptosis in human K562 cells assessed as viable cells level at 10 uM after 48 hrs by Annexin V-FITC/propidium iodide staining based flow cytometry (reference value: 99.21%); type: functional; in short: as §1
[17] = tested on: K562; test: Induction of apoptosis in human K562 cells assessed as early apoptotic cells level at 10 uM after 48 hrs by Annexin V-FITC/propidium iodide staining based flow cytometry (reference value: 0.24%); type: functional; in short: as §1
[18] = tested on: K562; test: Induction of apoptosis in human K562 cells assessed as early apoptotic cells level at 15 uM after 48 hrs by Annexin V-FITC/propidium iodide staining based flow cytometry (reference value: 0.24%); type: functional; in short: as §1
[19] = tested on: K562; test: Induction of apoptosis in human K562 cells assessed as late apoptotic cells level at 15 uM after 48 hrs by Annexin V-FITC/propidium iodide staining based flow cytometry (reference value: 0.54%); type: functional; in short: as §1
[20] = tested on: K562; test: Induction of apoptosis in human K562 cells assessed as necrotic cells level at 15 uM after 48 hrs by Annexin V-FITC/propidium iodide staining based flow cytometry (reference value: 0.01%); type: functional; in short: as §1
[21] = tested on: K562; test: Induction of apoptosis in human K562 cells assessed as early apoptotic cells level at 20 uM after 48 hrs by Annexin V-FITC/propidium iodide staining based flow cytometry (reference value: 0.24%); type: functional; in short: as §1
[22] = tested on: K562; test: Induction of apoptosis in human K562 cells assessed as late apoptotic cells level at 30 uM after 48 hrs by Annexin V-FITC/propidium iodide staining based flow cytometry (reference value: 0.54%); type: functional; in short: as §1
[23] = tested on: K562; test: Induction of apoptosis in human K562 cells assessed as necrotic cells level at 30 uM after 48 hrs by Annexin V-FITC/propidium iodide staining based flow cytometry (reference value: 0.01%); type: functional; in short: as §1
[24] = tested on: K562; test: Reduction in cyclin A protein expression in human K562 cells at 5 to 30 uM after 24 hrs by Western blotting method; type: functional, cell-based
[25] = target: Glycogen synthase kinase-3 beta (Homo sapiens) (UniProt P49841); test: Inhibition of GSK3beta Ser9 phosphorylation in human K562 cells at 5 to 30 uM after 24 hrs by Western blotting method; type: cell-based
[26] = tested on: K562; test: Reduction in beta-catenin protein expression in human K562 cells at 5 to 30 uM after 24 hrs by Western blotting method; type: functional, cell-based
[27] = tested on: MGC-803; test: Cytotoxicity against human MGC803 cells after 48 hrs by SRB assay; type: functional, cell-based; conditions: MGC-803, 48 h
In short: (§2)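 Cells seeded at 5 × 10³ per well and allowed to attach for 12 h, then exposed to a range of drug concentrations in their own medium for 48 h. Fixed with ice-cold TCA for 1 h at 4 °C, washed, then stained with 0.4% SRB for 30 min at room temperature. IC50 is the mean of three independent experiments.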

[28] = tested on: L1210; test: Cytotoxicity against mouse L1210 cells after 48 hrs by SRB assay; type: functional, cell-based; conditions: L1210, 48 h; in short: as §2
[29] = tested on: K562; test: Induction of cell cycle arrest in human K562 cells assessed as accumulation at S phase after 24 hrs by propidium iodide staining based flow cytometry; type: functional
[30] = tested on: K562; test: Induction of cell cycle arrest in human K562 cells assessed as reduction in accumulation at G0/G1 phase after 24 hrs by propidium iodide staining based flow cytometry; type: functional
[31] = tested on: K562; test: Induction of cell cycle arrest in human K562 cells assessed as reduction in accumulation at G2/M phase after 24 hrs by propidium iodide staining based flow cytometry; type: functional
[32] = tested on: K562; test: Induction of cell cycle arrest in human K562 cells assessed as accumulation at G0/G1 phase at 10 uM after 24 hrs by propidium iodide staining based flow cytometry (reference value: 36.14%); type: functional
[33] = tested on: K562; test: Induction of cell cycle arrest in human K562 cells assessed as accumulation at G0/G1 phase at 5 uM after 24 hrs by propidium iodide staining based flow cytometry (reference value: 36.14%); type: functional

Sequence of Glycogen synthase kinase-3 beta (Homo sapiens) (P49841 whole entry, looked up): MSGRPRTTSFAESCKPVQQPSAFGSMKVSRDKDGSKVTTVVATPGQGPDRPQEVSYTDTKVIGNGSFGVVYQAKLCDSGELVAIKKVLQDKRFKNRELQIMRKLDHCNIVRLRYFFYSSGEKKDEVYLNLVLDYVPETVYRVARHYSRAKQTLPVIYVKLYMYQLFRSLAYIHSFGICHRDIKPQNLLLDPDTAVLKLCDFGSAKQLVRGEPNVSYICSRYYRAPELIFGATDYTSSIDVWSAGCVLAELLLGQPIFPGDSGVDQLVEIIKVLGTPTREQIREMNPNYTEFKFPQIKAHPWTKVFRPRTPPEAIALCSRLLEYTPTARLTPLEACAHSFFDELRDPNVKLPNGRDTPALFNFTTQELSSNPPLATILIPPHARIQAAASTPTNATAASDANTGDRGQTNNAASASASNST

inhibition [25]: Dose-dependent effect
Structure (SMILES): COc1ccc(N2C(=O)/C(=C3/C(=O)Nc4ccccc43)c3ccccc32)cc1
Activity [1]: 46.03%
Activity [2]: Dose-dependent effect
Activity [3]: Dose-dependent effect
Activity [4]: 96.21%
Activity [5]: 93.14%
Activity [6]: 4.4%
Activity [7]: 0.01%
Activity [8]: 90.17%
Activity [9]: 5.34%
Activity [10]: 72.9%
Activity [11]: 0.01%
Activity [12]: 56.98%
Activity [13]: 23%
Activity [14]: 1.46%
Activity [15]: 0.76%
Activity [16]: 96.91%
Activity [17]: 1.68%
Activity [18]: 2.1%
Activity [19]: 2.2%
Activity [20]: 0.02%
Activity [21]: 5.51%
Activity [22]: 42.09%
Activity [23]: 1.3%
inhibition [24]: Dose-dependent effect
inhibition [26]: Dose-dependent effect
IC50 [27]: 122 µM
IC50 [28]: 102 µM
Activity [29]: Dose-dependent effect
Activity [30]: Dose-dependent effect
Activity [31]: Dose-dependent effect
Activity [32]: 34.81%
Activity [33]: 37.16%
